Measurements from ChEMBL document CHEMBL4033777, “Next-Generation Hypoxic Cell Radiosensitizers: Nitroimidazole Alkylsulfonamides” (J Med Chem, 2018).
Converted amounts (≈) assume the structure as drawn.

What was measured:
HCT-116 [1] = assay: Hypoxic cytotoxicity ratio of IC50 for human HCT116 cells under oxic condition to IC50 for human HCT116 cells under anoxic condition
Method in brief: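 HCT116 cells, 700 per well and attached 2 h, got a 4 h exposure to 3-fold serial dilutions (<1% DMSO) under air or in a Pd-catalyst anaerobic chamber with pre-equilibrated medium. Cells were washed, regrown 5 days, and stained with sulforhodamine B to give IC50. HCR = oxic IC50 / anoxic IC50.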

HCT-116 [2] = assay: (§1) Hypoxia radiosensitization activity in human HCT116 cells assessed as survival ratio by measuring ratio of cell survival with radiation in absence to presence of compound at 0.03 mM preincubated for 1 hr followed by 6 to 29 Gy irradiation measured after 10 days by methylene blue staining-based cell counting method relative to misonidazole; type: functional
HCT-116 [3] = assay: Cytotoxicity against human HCT116 cells at anoxic IC50 incubated for 1 hr at 21 degC by sulforhodamine B assay; type: cell-based; conditions: hct-116, 1 h
HCT-116 [4] = assay: (§2) Hypoxia radiosensitization activity in human HCT116 cells assessed as sensitizer enhancement ratio by measuring ratio of radiation dose for 1% survival in absence to presence of compound at 0.03 mM preincubated for 1 hr followed by irradiation measured after 10 days by methylene blue staining-based cell counting method; type: functional
HCT-116 [5] = assay: Cytotoxicity against human HCT116 cells incubated for 4 hrs under aerobic condition measured after 5 days by sulforhodamine B assay; type: cell-based
Method in brief: (§3)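 STR-authenticated, mycoplasma-free HCT116 cells in αMEM + 5% FCS were seeded at 700 cells/well and allowed 2 h to attach. Drug was added from DMSO stocks (<1% DMSO) in serial 3-fold dilutions for 4 h, oxic or anoxic (Pd-catalyst anaerobic chamber, medium pre-equilibrated ≥3 days). After washing, cells regrew for 5 days before SRB staining and IC50 determination.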

HCT-116 [6] = assay: as §1, with “with 15 Gy” for “with”, “anoxic IC50” for “0.03 mM”, “15” for “6 to 29”, “method” for “method relative to misonidazole”; type: functional
Method in brief: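 Anoxic HCT116 cells were seeded at 10^5/well and treated at the anoxic IC50 concentration for 1 h at room temperature. They were irradiated with 15 Gy (60Co, ~2 Gy/min) in a sealed steel box, then plated clonogenically. Colonies of >50 cells were counted […]. SR15 = survival with radiation / survival with drug + radiation.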

HCT-116 [7] = assay: as §2, with “method relative to misonidazole” for “method”; type: functional
[8] = Solubility of the compound in alphaMEM containing 5% FCS and 1% DMSO by HPLC analysis; type: physicochemical
Method in brief: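 Saturated drug solutions were incubated at 37 °C in αMEM with 5% FCS and 1% DMSO. Dissolved drug was quantified by HPLC.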

HCT-116 [9] = assay: Cytotoxicity against human HCT116 cells incubated for 4 hrs under anaerobic condition measured after 5 days by sulforhodamine B assay; type: functional, cell-based; method in brief: as §3
HCT-116 [10] = assay: as §1, with “method” for “method relative to misonidazole”; type: functional
HCT-116 [11] = assay: (§4) In vivo hypoxia radiosensitization activity in human HCT116 cells xenografted in NIH-III mouse assessed as survival ratio by measuring ratio of cell survival with 12.5 Gy radiation in absence to presence of compound at 1.24 mmol/kg, iv pretreated as single dose for 10 mins followed by irradiation measured after 18 hrs by excision assay; type: functional
HCT-116 [12] = assay: Cytotoxicity against human HCT116 cells at anoxic IC50 incubated for 1 hr at 21 degC by clonogenic survival assay; conditions: hct-116, 1 h
HCT-116 [13] = assay: as §2, with “9.8” for “0.03”; type: functional
[14] = Toxicity in NIH-III mouse at 10 ml/kg, iv; conditions: in vivo
Method in brief: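 MTD was the highest dose without drug-related deaths, >15% body-weight loss or severe morbidity. MAD was the maximum dose soluble in the injection volume. Vehicle was 0.9% saline with 1% DMSO, or for phosphate prodrugs saline with 2 molar equivalents of NaHCO3.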

HCT-116 [15] = assay: as §1, with “9.8” for “0.03”; type: functional
HCT-116 [16] = assay: as §2, with “9.8” for “0.03”, “method relative to misonidazole” for “method”; type: functional
HCT-116 [17] = assay: as §1, with “9.8” for “0.03”, “method” for “method relative to misonidazole”; type: functional
Mus musculus [18] = assay: Toxicity in NIH-III mouse xenografted with human HCT116 cells assessed as change in body weight with 12.5 Gy radiation at 0.93 mmol/kg, iv administered as single dose; conditions: in vivo
[19] = Tmax in plasma of NIH-III mouse xenografted with human HCT116 cells at 1.24 mmol/kg, iv administered as single dose by HPLC analysis; type: ADME, organism-based
Method in brief: (§5)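 Female NIH-III mice bearing subcutaneous HCT116 tumors (10^6 cells; ~300 mm3) got a single i.v. dose at the MAD or 75% of the MTD. Vehicle was saline with 1% DMSO, or saline with 2 equivalents of NaHCO3 for the phosphates. Plasma and tumor were sampled at multiple times by cardiac puncture and excision, drug was measured by HPLC, and Tmax came from noncompartmental analysis.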

[20] = Electrophilicity of the compound in pH 7 phosphate buffer assessed as one-electron reduction potential
Method in brief: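 The one-electron reduction potential was set by pulse radiolysis equilibria at pH 7.0 (2.5 mM phosphate), established within 20 µs against benzylviologen, methylviologen or triquat. ΔE came from equilibrium constants via the Nernst equation, at three concentration ratios and 22 ± 2 °C.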

[21] = Tmax in tumor of NIH-III mouse xenografted with human HCT116 cells at 1.24 mmol/kg, iv administered as single dose by HPLC analysis; type: ADME, organism-based, Neoplasm; conditions: 0.93 mmol/kg, in the assay text read “0.93 mmol/kg” for “1.24 mmol/kg”; method in brief: as §5
[22] = Cmax in tumor of NIH-III mouse xenografted with human HCT116 cells at 1.24 mmol/kg, iv administered as single dose by HPLC analysis; type: ADME, organism-based, Neoplasm; design: dose 1.24 mmol/kg, route intravenous; conditions: in vivo
Method in brief: (§6)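 Female NIH-III mice bearing subcutaneous HCT116 xenografts (10^6 cells inoculated). At ca. 300 mm3 tumor size, a single i.v. dose was given at the MAD or 75% of the MTD. Vehicle was 0.9% saline with 1% DMSO, or saline with 2 molar equivalents NaHCO3 for phosphate prodrugs. Plasma and tumor were sampled at multiple times by cardiac puncture and excision, assayed by HPLC, and analysed noncompartmentally.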

Plasma [23] = assay: Cmax in plasma of NIH-III mouse xenografted with human HCT116 cells at 1.24 mmol/kg, iv administered as single dose by HPLC analysis; type: ADME, organism-based; design: dose 1.24 mmol/kg, route intravenous; conditions: in vivo; method in brief: as §6
HCT-116 [24] = assay: as §1, with “0.11” for “0.03”; type: functional
Plasma [25] = assay: Cmax in plasma of NIH-III mouse xenografted with human HCT116 cells at 0.60 mmol/kg, iv administered as single dose by HPLC analysis; type: ADME, organism-based; design: dose 0.6 mmol/kg, route intravenous; conditions: in vivo; method in brief: as §6
[26] = Tmax in plasma of NIH-III mouse xenografted with human HCT116 cells at 0.60 mmol/kg, iv administered as single dose by HPLC analysis; type: ADME, organism-based; conditions: 0.6 mmol/kg; method in brief: as §5
HCT-116 [27] = assay: as §1, with “0.11” for “0.03”, “method” for “method relative to misonidazole”; type: functional
[28] = Tmax in tumor of NIH-III mouse xenografted with human HCT116 cells at 0.60 mmol/kg, iv administered as single dose by HPLC analysis; type: ADME, organism-based, Neoplasm; conditions: 0.6 mmol/kg; method in brief: as §5
[29] = Cmax in tumor of NIH-III mouse xenografted with human HCT116 cells at 0.60 mmol/kg, iv administered as single dose by HPLC analysis; type: ADME, organism-based, Neoplasm; design: dose 0.6 mmol/kg, route intravenous; conditions: in vivo; method in brief: as §6
Mus musculus [30] = assay: Drug level in NIH-III mouse assessed as maximum achievable dose at 10 ml/kg, iv; type: ADME; conditions: in vivo
Method in brief: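 Non-tumor-bearing female NIH-III mice (~20 g) received freshly prepared solutions i.v. at 10 mL/kg in 0.9% saline with 1% DMSO, or saline with 2 molar equivalents NaHCO3 for phosphate prodrugs. MAD was the maximum dose that dissolved in the injection volume.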

HCT-116 [31] = assay: as §4, with “0.6” for “1.24”; type: functional
HCT-116 [32] = assay: as §2, with “0.4” for “0.03”; type: functional
HCT-116 [33] = assay: as §2, with “0.4” for “0.03”, “method relative to misonidazole” for “method”; type: functional
HCT-116 [34] = assay: as §1, with “0.4” for “0.03”, “method” for “method relative to misonidazole”; type: functional
[35] = Tmax in plasma of NIH-III mouse xenografted with human HCT116 cells at 1.12 mmol/kg, iv administered as single dose by HPLC analysis; type: ADME, organism-based; method in brief: as §5
Plasma [36] = assay: Cmax in plasma of NIH-III mouse xenografted with human HCT116 cells at 1.12 mmol/kg, iv administered as single dose by HPLC analysis; type: ADME, organism-based; design: dose 1.12 mmol/kg, route intravenous; conditions: in vivo; method in brief: as §6
HCT-116 [37] = assay: as §4, with “1.12” for “1.24”; type: functional
[38] = Cmax in tumor of NIH-III mouse xenografted with human HCT116 cells at 1.12 mmol/kg, iv administered as single dose by HPLC analysis; type: ADME, organism-based, Neoplasm; design: dose 1.12 mmol/kg, route intravenous; conditions: in vivo; method in brief: as §6
[39] = Tmax in tumor of NIH-III mouse xenografted with human HCT116 cells at 1.12 mmol/kg, iv administered as single dose by HPLC analysis; type: ADME, organism-based, Neoplasm; method in brief: as §5
HCT-116 [40] = assay: as §1, with “0.4” for “0.03”; type: functional

O=[N+]([O-])c1nccn1CS(=O)(=O)N1CCOCC1
Ratio IC50 (HCT-116 [1]): 11 | fold change (FC) (HCT-116 [2]): 0.58 | Activity (HCT-116 [3]): Non-Toxic | Ratio (HCT-116 [4]): 1.11 | IC50 (HCT-116 [5]): 380 to 4800 µM | Ratio (HCT-116 [6]): 3.8 | fold change (FC) (HCT-116 [7]): 0.87 | solubility [8]: 1.08 mM (≈ 0.298 mg/mL) | IC50 (HCT-116 [9]): 30 µM | Ratio (HCT-116 [10]): 2

O=[N+]([O-])c1cncn1CCN1CCOCC1 [NIMORAZOLE]
Ratio (HCT-116 [11]): 4 | Activity (HCT-116 [12]): Non-Toxic | Ratio (HCT-116 [13]): 1.8 | MTD [14]: 1240 µmol/kg | fold change (FC) (HCT-116 [15]): 7.28 | Ratio IC50 (HCT-116 [1]): 0.8 | fold change (FC) (HCT-116 [16]): 1.27 | Ratio (HCT-116 [17]): 44.9 | Activity (Mus musculus [18]): Non-Toxic | Tmax [19]: 5 min | Ratio (HCT-116 [6]): 37 | Activity [20]: -457 mV | Tmax [21]: 10 min | solubility [8]: > 100 mM | Cmax [22]: 91 µM | IC50 (HCT-116 [9]): 9800 µM | Cmax (Plasma [23]): 1210 µM

O=[N+]([O-])c1nccn1CS(=O)(=O)NCCO
fold change (FC) (HCT-116 [24]): 0.47 | Cmax (Plasma [25]): 570 µM | Activity (HCT-116 [12]): Non-Toxic | Tmax [26]: 5 min | Ratio (HCT-116 [27]): 1.8 | Tmax [28]: 10 min | Cmax [29]: 94 µM | IC50 (HCT-116 [5]): 380 to 4800 µM | Drug uptake (Mus musculus [30]): 0.6 mmol/kg | Ratio (HCT-116 [31]): 2.4

O=[N+]([O-])c1nccn1CCS(=O)(=O)NCCN1CCOCC1
Ratio (HCT-116 [32]): 1.357 | fold change (FC) (HCT-116 [33]): 0.92 | Ratio (HCT-116 [34]): 5 | Tmax [35]: 5 min | Cmax (Plasma [36]): 1040 µM | Activity (HCT-116 [12]): Non-Toxic | Ratio IC50 (HCT-116 [1]): 10 | Ratio (HCT-116 [37]): 2 | Cmax [38]: 410 µM | Tmax [39]: 10 min | fold change (FC) (HCT-116 [40]): 0.57 | IC50 (HCT-116 [5]): 380 to 4800 µM | Ratio (HCT-116 [6]): 6 | Drug uptake (Mus musculus [30]): 1.12 mmol/kg | solubility [8]: > 163 mM | IC50 (HCT-116 [9]): 400 µM
